Measured values: ChEMBL document CHEMBL1811853, “Design and evaluation of 3-aminopyrazolopyridinone kinase inhibitors inspired by the natural product indirubin” (Bioorg Med Chem, 2011)

Key:
[1] = biological target: Tyrosine-protein kinase ABL1 (Homo sapiens, UniProt P00519); experiment: Inhibition of ABL at 30 uM by microfluidic mobility shift assay
In short: (§1)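 Single-concentration screen, singlicate, 30 uM final (diluted from 1 mM DMSO solutions), fluorescently tagged peptide substrate appropriate to each kinase, ATP at apparent Km for each protein. Phosphorylated and unphosphorylated peptides separated electrophoretically; conversion is the phosphorylated peak area over the sum of both peaks. No-inhibitor and no-ATP controls; H89 reference on each plate.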

[2] = biological target: T1, Serine/threonine-protein kinase D2 (Homo sapiens) (UniProt Q9BZL6); experiment: Inhibition of PKD2 at 30 uM by microfluidic mobility shift assay; in short: as §1
T1 sequence (whole entry): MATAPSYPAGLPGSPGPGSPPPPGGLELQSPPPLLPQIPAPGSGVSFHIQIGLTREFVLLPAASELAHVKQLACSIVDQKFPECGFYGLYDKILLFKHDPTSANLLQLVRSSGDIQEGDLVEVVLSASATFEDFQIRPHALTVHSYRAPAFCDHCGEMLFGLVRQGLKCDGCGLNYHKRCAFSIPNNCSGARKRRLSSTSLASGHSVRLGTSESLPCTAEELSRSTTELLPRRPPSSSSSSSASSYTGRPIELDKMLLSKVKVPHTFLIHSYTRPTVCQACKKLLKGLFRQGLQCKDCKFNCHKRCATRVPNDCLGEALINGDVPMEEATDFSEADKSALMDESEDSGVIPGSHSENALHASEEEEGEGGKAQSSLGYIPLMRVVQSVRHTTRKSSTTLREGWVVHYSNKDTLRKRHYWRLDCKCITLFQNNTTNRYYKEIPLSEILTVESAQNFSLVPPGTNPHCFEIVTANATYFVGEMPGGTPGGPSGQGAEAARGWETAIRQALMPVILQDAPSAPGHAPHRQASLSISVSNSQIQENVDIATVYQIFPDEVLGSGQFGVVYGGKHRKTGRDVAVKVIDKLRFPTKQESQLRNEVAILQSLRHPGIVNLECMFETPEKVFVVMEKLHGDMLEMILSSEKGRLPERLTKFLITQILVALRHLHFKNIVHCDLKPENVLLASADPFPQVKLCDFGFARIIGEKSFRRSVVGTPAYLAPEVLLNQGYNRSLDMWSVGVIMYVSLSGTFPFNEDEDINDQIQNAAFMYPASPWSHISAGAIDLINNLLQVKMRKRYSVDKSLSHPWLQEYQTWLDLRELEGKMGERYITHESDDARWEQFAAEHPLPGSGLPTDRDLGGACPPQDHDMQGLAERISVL

[3] = biological target: RAC-beta serine/threonine-protein kinase (Homo sapiens) (UniProt P31751); experiment: Inhibition of AKT2 at 30 uM by microfluidic mobility shift assay; in short: as §1
Chain of RAC-beta serine/threonine-protein kinase (Homo sapiens) (P31751 whole entry): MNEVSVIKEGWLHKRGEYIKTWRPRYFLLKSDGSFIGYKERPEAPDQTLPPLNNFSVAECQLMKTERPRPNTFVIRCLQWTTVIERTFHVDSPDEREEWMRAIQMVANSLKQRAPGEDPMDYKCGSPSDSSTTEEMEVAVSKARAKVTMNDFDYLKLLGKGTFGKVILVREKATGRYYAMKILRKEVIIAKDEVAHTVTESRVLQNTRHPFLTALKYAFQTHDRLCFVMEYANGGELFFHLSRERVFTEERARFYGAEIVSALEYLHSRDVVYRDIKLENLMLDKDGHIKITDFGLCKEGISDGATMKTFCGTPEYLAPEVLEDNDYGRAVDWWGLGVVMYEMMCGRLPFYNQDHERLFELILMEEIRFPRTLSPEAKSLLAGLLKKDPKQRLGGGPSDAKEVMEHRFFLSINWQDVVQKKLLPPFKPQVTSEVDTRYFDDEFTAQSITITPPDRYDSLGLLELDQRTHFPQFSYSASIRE

[4] = biological target: Mitogen-activated protein kinase 14 (Homo sapiens, UniProt Q16539); experiment: Inhibition of p38alpha at 30 uM by microfluidic mobility shift assay; in short: as §1
Chain of Mitogen-activated protein kinase 14 (Q16539 whole entry): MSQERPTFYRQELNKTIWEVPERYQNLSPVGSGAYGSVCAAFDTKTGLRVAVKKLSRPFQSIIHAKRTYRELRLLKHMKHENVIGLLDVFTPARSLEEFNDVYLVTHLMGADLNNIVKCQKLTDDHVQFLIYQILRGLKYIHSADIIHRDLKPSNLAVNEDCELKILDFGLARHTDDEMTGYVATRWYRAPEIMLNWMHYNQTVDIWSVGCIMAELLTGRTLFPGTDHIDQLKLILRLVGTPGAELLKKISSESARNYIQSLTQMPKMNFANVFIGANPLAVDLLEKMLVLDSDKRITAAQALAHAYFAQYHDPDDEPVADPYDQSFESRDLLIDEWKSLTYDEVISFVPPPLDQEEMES

[5] = biological target: T2, Protein kinase C zeta type (Homo sapiens) (UniProt Q05513); experiment: Inhibition of PKCz at 30 uM by microfluidic mobility shift assay; in short: as §1
T2 sequence (whole entry): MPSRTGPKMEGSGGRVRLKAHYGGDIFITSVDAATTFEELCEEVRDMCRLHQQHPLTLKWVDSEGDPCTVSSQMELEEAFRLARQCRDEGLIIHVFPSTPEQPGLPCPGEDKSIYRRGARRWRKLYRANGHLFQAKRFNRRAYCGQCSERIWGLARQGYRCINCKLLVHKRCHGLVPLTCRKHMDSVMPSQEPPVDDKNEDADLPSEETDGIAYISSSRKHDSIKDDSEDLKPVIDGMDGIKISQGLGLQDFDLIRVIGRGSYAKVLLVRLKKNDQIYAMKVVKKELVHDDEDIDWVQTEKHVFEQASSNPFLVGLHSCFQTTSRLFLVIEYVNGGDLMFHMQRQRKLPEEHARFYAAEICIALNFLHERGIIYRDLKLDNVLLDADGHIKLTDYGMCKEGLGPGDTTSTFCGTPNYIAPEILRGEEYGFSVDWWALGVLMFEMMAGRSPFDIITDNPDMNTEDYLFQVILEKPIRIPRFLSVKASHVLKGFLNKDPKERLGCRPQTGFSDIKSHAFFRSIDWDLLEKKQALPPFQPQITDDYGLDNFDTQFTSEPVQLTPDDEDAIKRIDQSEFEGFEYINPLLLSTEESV

[6] = biological target: MAP kinase-activated protein kinase 2 (Homo sapiens, UniProt P49137); experiment: Inhibition of MAPKAPK2 at 30 uM by microfluidic mobility shift assay; in short: as §1
Chain of MAP kinase-activated protein kinase 2 (P49137 whole entry, looked up): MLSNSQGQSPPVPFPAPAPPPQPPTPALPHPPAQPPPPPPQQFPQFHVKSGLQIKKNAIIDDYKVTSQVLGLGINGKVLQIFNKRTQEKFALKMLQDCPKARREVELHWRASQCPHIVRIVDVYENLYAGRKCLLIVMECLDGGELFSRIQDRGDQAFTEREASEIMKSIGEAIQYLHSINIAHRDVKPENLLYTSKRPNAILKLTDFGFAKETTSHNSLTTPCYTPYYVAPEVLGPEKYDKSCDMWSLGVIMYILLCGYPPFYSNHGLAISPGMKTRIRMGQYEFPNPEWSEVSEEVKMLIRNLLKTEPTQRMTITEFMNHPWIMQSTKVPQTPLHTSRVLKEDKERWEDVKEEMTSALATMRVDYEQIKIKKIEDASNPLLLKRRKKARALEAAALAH

[7] = biological target: Mitogen-activated protein kinase 1 (Homo sapiens) (UniProt P28482); experiment: Inhibition of ERK2 at 30 uM by microfluidic mobility shift assay; in short: as §1
Chain of Mitogen-activated protein kinase 1 (Homo sapiens) (P28482 whole entry): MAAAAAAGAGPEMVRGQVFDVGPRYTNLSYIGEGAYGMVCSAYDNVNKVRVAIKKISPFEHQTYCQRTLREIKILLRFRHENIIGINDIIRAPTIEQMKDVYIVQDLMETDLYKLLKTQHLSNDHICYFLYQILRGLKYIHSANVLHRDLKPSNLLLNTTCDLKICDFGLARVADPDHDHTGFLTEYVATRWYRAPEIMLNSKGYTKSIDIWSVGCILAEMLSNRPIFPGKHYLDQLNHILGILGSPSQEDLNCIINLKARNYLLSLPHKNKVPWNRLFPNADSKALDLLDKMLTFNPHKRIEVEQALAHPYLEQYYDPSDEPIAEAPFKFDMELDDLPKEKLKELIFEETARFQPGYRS

[8] = biological target: Tyrosine-protein kinase Fyn (Homo sapiens, UniProt P06241); experiment: Inhibition of FYN at 30 uM by microfluidic mobility shift assay; in short: as §1
[9] = biological target: Mitogen-activated protein kinase 3 (Homo sapiens) (UniProt P27361); experiment: Inhibition of ERK1 at 30 uM by microfluidic mobility shift assay; in short: as §1
Chain of Mitogen-activated protein kinase 3 (Homo sapiens) (P27361 whole entry): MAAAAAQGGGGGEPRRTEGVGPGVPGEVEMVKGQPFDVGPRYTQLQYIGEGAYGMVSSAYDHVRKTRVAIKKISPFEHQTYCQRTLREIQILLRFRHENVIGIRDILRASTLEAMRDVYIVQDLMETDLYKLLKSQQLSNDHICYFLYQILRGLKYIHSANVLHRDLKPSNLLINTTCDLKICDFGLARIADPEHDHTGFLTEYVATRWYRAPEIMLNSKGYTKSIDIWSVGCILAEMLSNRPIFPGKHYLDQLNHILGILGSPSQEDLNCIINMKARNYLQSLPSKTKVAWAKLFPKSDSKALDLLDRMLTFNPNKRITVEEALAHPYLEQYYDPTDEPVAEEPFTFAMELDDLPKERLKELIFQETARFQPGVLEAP

[10] = biological target: Ribosomal protein S6 kinase alpha-1 (Homo sapiens) (UniProt Q15418); experiment: Inhibition of RSK1 at 30 uM by microfluidic mobility shift assay; in short: as §1
[11] = biological target: Ribosomal protein S6 kinase alpha-5 (Homo sapiens) (UniProt O75582); experiment: Inhibition of MSK1 at 30 uM by microfluidic mobility shift assay; in short: as §1
Chain of Ribosomal protein S6 kinase alpha-5 (Homo sapiens) (O75582 whole entry, looked up): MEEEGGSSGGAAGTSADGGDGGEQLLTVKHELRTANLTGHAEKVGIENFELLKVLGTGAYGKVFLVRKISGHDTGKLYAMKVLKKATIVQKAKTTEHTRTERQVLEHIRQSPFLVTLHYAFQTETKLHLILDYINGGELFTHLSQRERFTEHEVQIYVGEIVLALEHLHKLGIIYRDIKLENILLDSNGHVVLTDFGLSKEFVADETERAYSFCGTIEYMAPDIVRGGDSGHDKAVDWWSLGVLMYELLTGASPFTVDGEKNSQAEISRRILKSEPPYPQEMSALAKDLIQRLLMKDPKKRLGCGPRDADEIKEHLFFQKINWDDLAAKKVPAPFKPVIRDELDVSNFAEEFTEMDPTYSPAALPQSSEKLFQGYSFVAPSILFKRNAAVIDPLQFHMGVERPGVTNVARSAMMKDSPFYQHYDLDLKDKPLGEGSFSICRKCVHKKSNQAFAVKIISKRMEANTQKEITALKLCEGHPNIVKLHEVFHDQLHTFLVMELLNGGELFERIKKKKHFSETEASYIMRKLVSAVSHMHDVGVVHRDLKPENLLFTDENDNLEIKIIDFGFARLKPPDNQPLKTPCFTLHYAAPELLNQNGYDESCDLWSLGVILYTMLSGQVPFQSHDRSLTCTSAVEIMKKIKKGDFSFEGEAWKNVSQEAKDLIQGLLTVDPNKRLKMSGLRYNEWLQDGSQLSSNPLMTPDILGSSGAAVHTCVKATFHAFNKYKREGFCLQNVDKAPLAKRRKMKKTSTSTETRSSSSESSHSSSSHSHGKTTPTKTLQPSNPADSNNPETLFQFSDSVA

[12] = biological target: T3, Aurora kinase A (Homo sapiens) (UniProt O14965); experiment: Inhibition of AurA at 30 uM by microfluidic mobility shift assay; in short: as §1
T3 sequence (whole entry): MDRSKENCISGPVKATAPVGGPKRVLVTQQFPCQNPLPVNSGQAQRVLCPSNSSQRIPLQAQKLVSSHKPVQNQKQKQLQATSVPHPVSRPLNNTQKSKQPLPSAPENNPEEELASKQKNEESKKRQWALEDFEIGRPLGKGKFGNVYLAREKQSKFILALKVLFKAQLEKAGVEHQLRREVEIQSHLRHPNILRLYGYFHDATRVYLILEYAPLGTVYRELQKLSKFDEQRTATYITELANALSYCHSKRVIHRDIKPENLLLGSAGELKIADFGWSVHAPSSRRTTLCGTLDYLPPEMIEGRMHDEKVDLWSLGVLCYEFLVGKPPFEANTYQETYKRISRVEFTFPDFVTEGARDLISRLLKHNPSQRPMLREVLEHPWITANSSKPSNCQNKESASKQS

[13] = biological target: Tyrosine-protein kinase Lck (Homo sapiens, UniProt P06239); experiment: Inhibition of LCK at 30 uM by microfluidic mobility shift assay; in short: as §1
Chain of Tyrosine-protein kinase Lck (P06239 2-509 limits assumed): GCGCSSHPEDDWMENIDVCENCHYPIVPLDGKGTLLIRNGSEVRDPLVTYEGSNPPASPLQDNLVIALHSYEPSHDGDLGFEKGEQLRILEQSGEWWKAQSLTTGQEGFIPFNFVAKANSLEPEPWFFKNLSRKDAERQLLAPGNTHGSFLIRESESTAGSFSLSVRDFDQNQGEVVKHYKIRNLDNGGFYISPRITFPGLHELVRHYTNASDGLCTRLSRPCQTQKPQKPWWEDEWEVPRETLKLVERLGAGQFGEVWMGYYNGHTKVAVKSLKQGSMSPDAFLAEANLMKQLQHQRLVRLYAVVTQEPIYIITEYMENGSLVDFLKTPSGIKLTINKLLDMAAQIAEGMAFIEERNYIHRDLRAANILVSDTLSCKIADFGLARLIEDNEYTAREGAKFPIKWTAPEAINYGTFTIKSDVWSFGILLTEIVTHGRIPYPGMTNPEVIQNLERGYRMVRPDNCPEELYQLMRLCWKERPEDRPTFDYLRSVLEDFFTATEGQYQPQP

[14] = biological target: RAC-alpha serine/threonine-protein kinase (Homo sapiens) (UniProt P31749); experiment: Inhibition of AKT1 at 30 uM by microfluidic mobility shift assay; in short: as §1
Chain of RAC-alpha serine/threonine-protein kinase (Homo sapiens) (P31749 whole entry): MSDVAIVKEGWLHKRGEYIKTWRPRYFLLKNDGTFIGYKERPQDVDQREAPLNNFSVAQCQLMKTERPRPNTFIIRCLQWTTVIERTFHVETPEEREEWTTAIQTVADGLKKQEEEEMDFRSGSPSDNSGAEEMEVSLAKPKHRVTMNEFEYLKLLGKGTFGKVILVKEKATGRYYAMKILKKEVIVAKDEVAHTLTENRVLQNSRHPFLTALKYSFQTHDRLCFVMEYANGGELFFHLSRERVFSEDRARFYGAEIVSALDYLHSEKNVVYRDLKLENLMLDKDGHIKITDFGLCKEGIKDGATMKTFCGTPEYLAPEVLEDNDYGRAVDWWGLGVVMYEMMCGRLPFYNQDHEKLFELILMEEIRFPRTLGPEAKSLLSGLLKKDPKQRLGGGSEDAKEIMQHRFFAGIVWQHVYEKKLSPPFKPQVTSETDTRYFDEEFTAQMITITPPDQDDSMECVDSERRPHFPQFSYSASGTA

[15] = biological target: Glycogen synthase kinase-3 beta (Homo sapiens) (UniProt P49841); experiment: Inhibition of GSK3B at 30 uM by microfluidic mobility shift assay; in short: as §1

Chain of Tyrosine-protein kinase ABL1 (P00519 whole entry): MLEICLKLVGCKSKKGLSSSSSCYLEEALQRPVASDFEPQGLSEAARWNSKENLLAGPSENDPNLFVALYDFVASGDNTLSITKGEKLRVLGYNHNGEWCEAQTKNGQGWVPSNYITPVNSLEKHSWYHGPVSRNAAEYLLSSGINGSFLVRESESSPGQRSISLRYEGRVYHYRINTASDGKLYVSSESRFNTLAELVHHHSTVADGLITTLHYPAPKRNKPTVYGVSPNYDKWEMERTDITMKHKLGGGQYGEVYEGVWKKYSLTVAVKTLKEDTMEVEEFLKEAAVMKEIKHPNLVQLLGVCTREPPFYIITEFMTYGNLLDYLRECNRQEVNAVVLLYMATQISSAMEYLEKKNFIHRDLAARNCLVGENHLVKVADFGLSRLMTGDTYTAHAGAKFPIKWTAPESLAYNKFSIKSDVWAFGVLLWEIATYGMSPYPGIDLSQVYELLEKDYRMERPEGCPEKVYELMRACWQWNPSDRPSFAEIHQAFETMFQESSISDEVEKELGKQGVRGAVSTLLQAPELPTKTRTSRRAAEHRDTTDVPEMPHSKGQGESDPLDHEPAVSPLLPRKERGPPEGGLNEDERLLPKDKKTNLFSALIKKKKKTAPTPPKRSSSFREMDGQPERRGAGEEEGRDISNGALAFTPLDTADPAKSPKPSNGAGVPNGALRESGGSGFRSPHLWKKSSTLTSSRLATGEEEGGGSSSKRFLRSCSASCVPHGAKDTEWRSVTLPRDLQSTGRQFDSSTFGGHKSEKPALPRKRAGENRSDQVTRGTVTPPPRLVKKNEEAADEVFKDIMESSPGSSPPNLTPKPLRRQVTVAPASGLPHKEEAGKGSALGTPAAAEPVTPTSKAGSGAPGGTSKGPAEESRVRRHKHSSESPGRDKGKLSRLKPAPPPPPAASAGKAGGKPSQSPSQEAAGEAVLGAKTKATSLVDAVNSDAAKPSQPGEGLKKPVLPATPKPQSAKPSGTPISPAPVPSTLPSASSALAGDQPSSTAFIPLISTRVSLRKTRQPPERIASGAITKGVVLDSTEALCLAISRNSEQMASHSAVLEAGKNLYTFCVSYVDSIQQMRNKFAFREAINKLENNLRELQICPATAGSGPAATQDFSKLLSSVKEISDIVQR

| Compound | inhibition [1] | inhibition [2] | inhibition [3] | inhibition [4] | inhibition [5] | inhibition [6] | inhibition [7] | inhibition [8] | inhibition [9] | inhibition [10] | inhibition [11] | inhibition [12] | inhibition [13] | inhibition [14] | inhibition [15] |
| --- | --- | --- | --- | --- | --- | --- | --- | --- | --- | --- | --- | --- | --- | --- | --- |
| COc1ccc(-c2cc3[nH]nc(N)c3c(=O)[nH]2)cc1 | 55% | 28% | 11% | 0% | 7% | 59% | 12% | 50% | 13% | 7% | 62% | 49% | 54% | 21% | 78% |
| CC(C)(C)c1cc2nn(-c3ccccc3)c(N)c2c(=O)[nH]1 | 13% | 15% | 3% | 85% | -1% | 6% | 18% | 9% | 21% | 5% | -1% | 9% | 8% | 7% | 31% |
| CN1CCN(c2ccc(-c3cc4c(c(N)nn4C)c(=O)[nH]3)cc2)CC1 | 80% | 34% | -1% | 3% | 7% | 45% | 4% | 65% | 13% | 14% | 29% | 52% | 65% | 8% | 45% |
| Cc1cc2c(c(NS(C)(=O)=O)nn2C)c(=O)[nH]1 | -2% | 8% | 16% | 0% | 27% | 1% | 3% | 11% | 0% | -6% | 4% | -8% | 4% | 1% | 13% |
| Cn1nc2c3c(nc(-c4ccccc4)cc31)NCC(=O)N2 | 4% | 17% | 1% | 6% | 5% | 8% | 2% | 12% | 5% | 0% | 0% | 20% | 6% | 10% | 14% |
| Cc1nc(N)c2c(=O)[nH]c(C)cc2n1 | 18% | 6% | 2% | 2% | 3% | 18% | 3% | 8% | 4% |  | 0% | 3% | 5% | -2% | 52% |

Further lines, results first:

| inhibition [1] | inhibition [2] | inhibition [3] | inhibition [4] | inhibition [5] | inhibition [6] | inhibition [7] | inhibition [8] | inhibition [9] | inhibition [10] | inhibition [11] | inhibition [12] | inhibition [13] | inhibition [14] | inhibition [15] | Compound |
| --- | --- | --- | --- | --- | --- | --- | --- | --- | --- | --- | --- | --- | --- | --- | --- |
| -4% | 8% | 4% | 0% | 19% | 2% | 2% | 1% | 2% | -5% | 4% | 0% | 1% | 7% | -6% | Cc1cc2c(c(N)nn2C)c(N2CC[C@H](O)C2)n1 |
| 27% | 17% | 10% | 1% | 0% | 36% | 9% | 24% | 10% | 9% | -4% | 7% | 21% | 7% | 46% | Cn1nc(N)c2c(=O)[nH]c(-c3ccccn3)cc21 |
| 86% | 15% | 6% | 7% | 35% | 55% | -2% | 76% | 4% | 26% | 83% | 51% | 74% | 9% | 42% | CN1CCN(c2ccc(-c3cc4[nH]nc(N)c4c(=O)[nH]3)cc2)CC1 |
| 18% | 14% | 11% | 1% | 43% | -1% | 6% | 53% | 6% | 46% | 87% | 84% | 48% | 36% | 55% | Cc1cc2[nH]nc(N)c2c(N2CCCCC2)n1 |
| 37% | 26% | 8% | 3% | 1% | 40% | 14% | 24% | 19% | 11% | 36% | 42% | 34% | 7% | 71% | Nc1n[nH]c2cc(-c3cccnc3)[nH]c(=O)c12 |
| 15% | -4% | 11% | 7% | 19% | 0% | 7% | 7% | 4% |  | 0% | 10% | 12% | 4% | 2% | Cc1cc2c(c(NC(=O)Nc3ccccc3)nn2C)c(=O)[nH]1 |
